Measured values reported in ChEMBL document CHEMBL1122058, “Agents for the treatment of brain injury. 1. (Aryloxy)alkanoic acids” (J Med Chem, 1982).
Activity calls are given as the source filed them. No cut-off for these calls is given here.

Key:
Pan troglodytes [1] = organism: Pan troglodytes; assay: Relative salidiuretic efficacy was scored in chimpanzee; weak; type: functional, organism-based; settings: Urine
Felis catus [2] = organism: Felis catus; assay: In vitro inhibition of HCO3- stimulated swelling in cat cerebrocortical tissue slice; type: functional; settings: read-out: I 50
Summary of the method: (§1)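 Cat cerebral cortex slices (~150 mg, 0.5 mm) incubated aerobically 60 min at 37 °C in K+-rich (27 mM) Hepes-buffered saline-glucose with test compound as Na salt. HCO3- (NaHCO3 or TEAB) added from sidearm at 20 min to 10 mM final; HCO3- flasks gassed with 2.5% CO2/97.5% O2. Swelling by reweighing; Na+/K+ by flame photometry, Cl- by amperometric titration. Units: per g initial fresh weight; means ± SE, Student's t test.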

Canis familiaris [3] = organism: Canis familiaris; assay: Relative salidiuretic efficacy was scored in dog; moderate; type: functional, organism-based; settings: Canis lupus familiaris; Urine
Rattus norvegicus [4] = organism: Rattus norvegicus; assay: Relative salidiuretic efficacy was scored in Rat; weak; type: functional, organism-based; settings: Urine
[5] = Dissociation constant (pKa) (determined in 30% EtOH); type: physicochemical
[6] = Distribution coefficient (D %) between octanol and buffer of pH 7.4; type: physicochemical; settings: octanol/water
Homo sapiens [7] = organism: Homo sapiens; assay: Relative salidiuretic efficacy was scored in human; moderate; type: functional, organism-based; settings: Urine
Rattus norvegicus [8] = organism: Rattus norvegicus; assay: Relative salidiuretic efficacy was scored in Rat; very marked; type: functional, organism-based; settings: Urine
Homo sapiens [9] = organism: Homo sapiens; assay: Relative salidiuretic efficacy was scored in human; very marked; type: functional, organism-based; settings: Urine
Canis familiaris [10] = organism: Canis familiaris; assay: Relative salidiuretic efficacy was scored in dog; very marked; type: functional, organism-based; settings: Canis lupus familiaris; Urine
Pan troglodytes [11] = organism: Pan troglodytes; assay: Relative salidiuretic efficacy was scored in chimpanzee; very marked; type: functional, organism-based; settings: Urine
Felis catus [12] = assay: Mortality of animals recorded as the number of animals dead out of the total animals (16) taken for the study at dose 1 mg/kg; type: functional
Summary of the method: (§2)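 Adult conditioned cats (2.5–4 kg) under iv methohexital (13.25 mg/kg, plus 2.75 mg/kg if needed) received machine-induced acceleration/deceleration head injury. Forty min later they were paralysed with gallamine and ventilated with 6% O2/94% N2 for 60 min (arterial pO2 23 ± 1 torr). Drug was given iv 20 min post-injury, before hypoxemia. Mortality was scored as dead/total, chi-square tested.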

Rattus norvegicus [13] = organism: Rattus norvegicus; assay: Relative salidiuretic efficacy was scored in Rat; inactive; type: functional, organism-based; settings: Urine
Felis catus [14] = assay: Relative salidiuretic efficacy was scored in cat upon intravenous administration of 20 mg/kg of Na salt; inactive; type: functional, organism-based; design: dose 20 mg/kg; settings: Urine
Pan troglodytes [15] = organism: Pan troglodytes; assay: Relative salidiuretic efficacy was scored in chimpanzee; moderate; type: functional, organism-based; settings: Urine
Canis familiaris [16] = organism: Canis familiaris; assay: Relative salidiuretic efficacy was scored in dog; Marginal; type: functional, organism-based; settings: Canis lupus familiaris; Urine
Rattus norvegicus [17] = organism: Rattus norvegicus; assay: Relative salidiuretic efficacy was scored in Rat; Marginal; type: functional, organism-based; settings: Urine
Felis catus [18] = assay: Mortality of animals recorded as the number of animals dead out of the total animals (22) taken for the study at dose 1 mg/kg; type: functional; summary of the method: as §2
Canis familiaris [19] = organism: Canis familiaris; assay: Relative salidiuretic efficacy was scored in dog; marked; type: functional, organism-based; settings: Canis lupus familiaris; Urine
Felis catus [20] = assay: Mortality of animals recorded as the number of animals dead out of the total animals (16) taken for the study at dose 1 mg/kg given q.i.d.; type: functional
Canis familiaris [21] = organism: Canis familiaris; assay: Relative salidiuretic efficacy was scored in dog; weak; type: functional, organism-based; settings: Canis lupus familiaris; Urine
Felis catus [22] = organism: Felis catus; assay: In vitro inhibition of HCO3- stimulated swelling in cat cerebrocortical tissue slice; At no concentration was swelling inhibited 100%; type: functional; settings: read-out: I 50; summary of the method: as §1
Rattus norvegicus [23] = organism: Rattus norvegicus; assay: Relative salidiuretic efficacy was scored in Rat; moderate; type: functional, organism-based; settings: Urine

Structure (SMILES) | IC50 (Felis catus [2]) | pKa [5] | Distribution [6] | Relative salidiuretic activity (Rattus norvegicus [13]) | also measured
O=C(O)COc1cc2c(c(Cl)c1Cl)C(=O)C(C1CCCC1)C2 (racemic) | 10 µM | 3.9 | 83% | – | Relative salidiuretic activity (Pan troglodytes [1]): moderate; Relative salidiuretic activity (Canis familiaris [3]): moderate; Relative salidiuretic activity (Rattus norvegicus [4]): moderate; Relative salidiuretic activity (Homo sapiens [7]): moderate
NS(=O)(=O)c1cc(C(=O)O)c(NCc2ccco2)cc1Cl [FUROSEMIDE] | 10 µM | – | 28% | – | Relative salidiuretic activity (Rattus norvegicus [8]): Active; Relative salidiuretic activity (Homo sapiens [9]): Active; Relative salidiuretic activity (Canis familiaris [10]): Active; Relative salidiuretic activity (Pan troglodytes [11]): Active
C[C@]1(C2CCCC2)Cc2cc(OCCCC(=O)O)c(Cl)c(Cl)c2C1=O | 0.01 µM | 5.7 | 99% | inactive | Mortality (Felis catus [12]): 5; Relative salidiuretic activity (Felis catus [14]): inactive
CCCC[C@@]1(C2CCCC2)Cc2cc(OCCCC(=O)O)c(Cl)c(Cl)c2C1=O | – | 4.4 | 99.9% | inactive | –
CC1(Cc2ccccc2)Cc2cc(OCC(=O)O)c(Cl)c(Cl)c2C1=O (racemic) | 0.001 µM | 3.8 | 91% | – | Relative salidiuretic activity (Pan troglodytes [15]): Marginal; Relative salidiuretic activity (Canis familiaris [16]): Marginal; Relative salidiuretic activity (Rattus norvegicus [17]): Marginal
CC1(c2ccccc2)Cc2cc(OCC(=O)O)c(Cl)c(Cl)c2C1=O (racemic) [INDACRINONE] | 1 µM | 3.7 | 84% | – | Relative salidiuretic activity (Rattus norvegicus [8]): marked; Mortality (Felis catus [18]): 8; Relative salidiuretic activity (Homo sapiens [9]): marked; Relative salidiuretic activity (Pan troglodytes [11]): marked; Relative salidiuretic activity (Canis familiaris [19]): marked
CCCCC1(C2CCCC2)Cc2cc(OCCCC(=O)O)c(Cl)c(Cl)c2C1=O (racemic) | 0.004 µM | 4.4 | 99.8% | inactive | –
CC(=O)Nc1nnc(S(N)(=O)=O)s1 [ACETAZOLAMIDE] | 2000 µM | – | 22% | – | Mortality (Felis catus [20]): 8
CCC(C)C(=O)c1ccc(OCC(=O)O)c(Cl)c1Cl (stereo unspecified) | 0.5 µM | 3.5 | 96% | inactive | Relative salidiuretic activity (Pan troglodytes [1]): weak; Relative salidiuretic activity (Canis familiaris [21]): weak
CC(C)(Oc1cc2c(c(Cl)c1Cl)C(=O)C(C)(C1CCCC1)C2)C(=O)O (racemic) | > 100 µM | 3.7 | 98.6% | – | –
CC1(C2CCCC2)Cc2cc(OC3(C(=O)O)CCC3)c(Cl)c(Cl)c2C1=O (racemic) | – | 3.8 | 98.6% | – | IC50 (Felis catus [22]): 1 µM
C[C@@]1(C2CCCC2)Cc2cc(OCCCC(=O)O)c(Cl)c(Cl)c2C1=O | 0.25 µM | 5.7 | 99% | – | Relative salidiuretic activity (Canis familiaris [16]): inactive; Relative salidiuretic activity (Rattus norvegicus [17]): inactive
CCC1(C2CCCC2)Cc2cc(OCC(=O)O)c(Cl)c(Cl)c2C1=O (racemic) | 0.001 µM | 3.9 | 97% | – | Relative salidiuretic activity (Canis familiaris [3]): moderate; Relative salidiuretic activity (Pan troglodytes [15]): moderate; Relative salidiuretic activity (Rattus norvegicus [23]): moderate
